Source: ChEMBL document CHEMBL1138564, “Microwave-induced synthesis and anti-microbial activities of 7,10,11,12-tetrahydrobenzo[c]acridin-8(9H)-one derivatives” (2009)

Experiments:
Assay type in all cases: functional
Aspergillus niger = assay: Antimicrobial activity against Aspergillus niger NCIM 902 at 10 ug/disk after 72 hrs by disk diffusion method; conditions: NCIM 902, 72 h, read-out: DIZ
Method in brief: (§1)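 Disc diffusion on Sabouraud's dextrose agar. 100 µl of fungal suspension at 10⁶ CFU/ml is spread on the plate. Discs carry test compounds at two loadings in DMSO; DMSO alone is the negative control. Clotrimazole disc is the positive reference. Plates are incubated at 27 °C for 72 h, and the zone of inhibition diameter is measured.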

Aspergillus flavus = assay: Antimicrobial activity against Aspergillus flavus NCIM 902 at 10 ug/disk after 72 hrs by disk diffusion method; conditions: NCIM 535, 72 h, in the assay text read “NCIM 535” for “NCIM 902”, read-out: DIZ; method in brief: as §1
Rhodotorula mucilaginosa = assay: Antimicrobial activity against Rhodotorula rubra NCIM 3174 at 10 ug/disk after 72 hrs by disk diffusion method; conditions: NCIM 3174, 72 h, read-out: DIZ
Method in brief: (§2)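 Clotrimazole reference disc at 10 µg/disc. Fungal inoculum of 100 µl at 10⁶ CFU/ml was spread on Sabouraud's dextrose agar and incubated at 27 °C for 72 h. The read-out was inhibition zone diameter.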

Aspergillus fumigatus = assay: Antimicrobial activity against Aspergillus fumigatus NCIM 902 at 10 ug/disk after 72 hrs by disk diffusion method; conditions: NCIM 902, 72 h, read-out: DIZ; method in brief: as §1
Aspergillus parasiticus = assay: Antimicrobial activity against Aspergillus parasiticus NCIM 904 at 10 ug/disk after 72 hrs by disk diffusion method; conditions: NCIM 904, 72 h, read-out: DIZ; method in brief: as §1
Penicillium chrysogenum = assay: Antimicrobial activity against Penicillium chrysogenum NCIM 707 at 10 ug/disk after 72 hrs by disk diffusion method; conditions: NCIM 707, 72 h, read-out: DIZ; method in brief: as §1
Lipomyces lipofer = assay: Antimicrobial activity against Lipomyces lipofer NCIM 3252 at 10 ug/disk after 72 hrs by disk diffusion method; conditions: NCIM 3252, 72 h, read-out: DIZ; method in brief: as §1
Trichoderma viride = assay: Antimicrobial activity against Trichoderma viride NCIM 1195 at 10 ug/disk after 72 hrs by disk diffusion method; conditions: NCIM 1195, 72 h, read-out: DIZ; method in brief: as §2

Q: With `Clc1ccccc1C(c1ccccc1)(c1ccccc1)n1ccnc1` [CLOTRIMAZOLE] as the compound, how does the zone of inhibition at 10 µg/disc (Aspergillus niger) read?
A: 16 mm

Q: What about the zone of inhibition at 10 µg/disc (Aspergillus flavus) of the same compound?
A: 16 mm

Q: What about the zone of inhibition at 10 µg/disc (Rhodotorula mucilaginosa) of the same compound?
A: 17 mm

Q: What about the zone of inhibition at 10 µg/disc (Aspergillus fumigatus) of the same compound?
A: 18 mm

Q: What about the zone of inhibition at 10 µg/disc (Aspergillus parasiticus) of the same compound?
A: 18 mm

Q: What about the zone of inhibition at 10 µg/disc (Penicillium chrysogenum) of the same compound?
A: 21 mm

Q: And the zone of inhibition at 10 µg/disc (Lipomyces lipofer)?
A: 18 mm

Q: What about the zone of inhibition at 10 µg/disc (Trichoderma viride) of the same compound?
A: 19 mm
